Compound activity (PubChem BioAssay)
This is a sample that favours compounds with a hit; in the whole collection about 1.9% have one here.
NR1D1 modulator = modulates human Rev-erb alpha binding to DNA; P20393; Rev-erbα–FITC-DNA binding, fluorescence polarization, 90 min; activity, % at 10 µM; 0.79% of 370,000 active;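 active means activity above about 14%, limit read from the data; passing the limit was not always enough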
Target sequence (P20393 whole entry, looked up): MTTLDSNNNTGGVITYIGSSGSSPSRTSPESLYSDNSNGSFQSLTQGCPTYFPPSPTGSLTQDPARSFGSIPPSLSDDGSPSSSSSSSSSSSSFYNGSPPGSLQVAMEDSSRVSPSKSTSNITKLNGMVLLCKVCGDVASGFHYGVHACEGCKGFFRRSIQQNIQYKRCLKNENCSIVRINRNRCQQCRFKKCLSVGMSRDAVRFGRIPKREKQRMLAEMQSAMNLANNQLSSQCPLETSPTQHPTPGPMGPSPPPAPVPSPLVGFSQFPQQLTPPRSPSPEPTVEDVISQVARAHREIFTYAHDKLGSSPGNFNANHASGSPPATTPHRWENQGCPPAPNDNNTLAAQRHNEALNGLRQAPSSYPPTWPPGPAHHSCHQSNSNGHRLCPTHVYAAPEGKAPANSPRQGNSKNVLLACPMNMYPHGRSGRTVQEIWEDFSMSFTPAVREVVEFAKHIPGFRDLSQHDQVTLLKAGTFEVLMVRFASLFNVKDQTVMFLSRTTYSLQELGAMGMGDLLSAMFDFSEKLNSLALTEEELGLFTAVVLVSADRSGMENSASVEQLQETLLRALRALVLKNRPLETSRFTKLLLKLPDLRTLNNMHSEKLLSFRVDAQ
MT1-MMP act inh = inhibitors of human MT1-MMP activation; P50281; HT1080 RFP-PRO-GFP cells, GFP/RFP ratio fluorescence, overnight; percent of plate control window, DMSO zero; GFP/RFP ratio change, % at 20 µM; 0.061% of 360,000 active;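 active means GFP/RFP ratio change of at least 30% with cell ATP level not reduced by more than half and red fluorescence within 50% of control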
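Assay system – RFP-PRO-GFP reporter HT1080 cells · Compound dosing – single dose of 20 µM compound, 1% DMSO final · Incubation – overnight compound exposure at 37 °C · Measure – GFP/RFP fluorescence ratio · Benchmarks – DMSO wells and RFP-L50D-GFP cells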
SKN-1 block = blocks SKN-1 activity in C. elegans; C. elegans VP596 Pgst-4::GFP/RFP ratio, acrylamide-induced, 24 h; inhibition, % at 21.8 µM; 0.49% of 360,000 active; AID 624304;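 active means interference check ratio from 0.5 to 1.5 plus GFP to RFP signal ratio inhibition reaching or exceeding a fixed threshold, cut at about 30% in these data, passing the limit was not always enough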
PG9 Ab binder = PG9 antibody binding by small molecule. inhibition, % at 6.7 µM. AID 624416. TR-FRET gp120-PG9 antibody binding. 0.43% of 360,000 active; in the data active means inhibition above about 8.5%
NR2E3 ag-1 = agonists of human NR2E3 nuclear receptor; Q9Y5X4; CHO-S Gal4-NCOR/VP16-NR2E3 two-hybrid, luciferase; inhibition of corepressor binding, % at 3.98 µM; 0.35% of 360,000 active;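 active means inhibition above the mean of all tested compounds plus 3 SD, cut at about 70% in these data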;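 further: higher means lower luciferase signal from less NR2E3 corepressor binding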
NR2E3 ag-2 = agonists of human nuclear receptor NR2E3; AID 2300; inhibition of corepressor binding, % at 4.78 µM; GST-NR2E3/biotin-RetCOR TR-FRET, 1536-well; 0.12% of 320,000 active;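 active means percent inhibition above the cutoff of mean plus 3 SD of all tested compounds, set per screening campaign, cut at about 20% in these data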
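Material – GST-tagged NR2E3 plus biotinylated RetCOR corepressor · Quantity – NR2E3 fusion 1.35 nM · Times – 5 h incubation at 4 °C · Medium – pH 7.5 Tris-based buffer · Technique – TR-FRET, Eu(K)-anti-GST donor, streptavidin-D2 acceptor, ex 340, em 617/671 nm · Benchmarks – high control biotin, low control 0.6% DMSO · Format – 1536-well plates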
PG9 bind confirm = confirmation of small molecules binding HIV-1 gp120 antibody PG9 | shares compounds with PG9 Ab binder | TR-FRET PG9 antibody binding, biochemical | inhibition, % at 6.7 µM | 90% of 1,500 active; in the data active means inhibition above about 9%
PGV04 Ab binding = counter-screen for PG9 binders: binding control antibody PGV04; 95% of 1,500 active; shares compounds with PG9 Ab binder; TR-FRET PGV04 antibody-gp120 binding, biochemical; inhibition, % at 6.7 µM; in the data active means inhibition above about 9.5%
PG9 binder DR = small molecules binding HIV-1 gp120 antibody PG9; shares compounds with PG9 Ab binder; TR-FRET PG9 antibody-gp120 binding inhibition; IC50, µM; 95 tested, under 10 active; AID 651848; in the data active means IC50 below about 10 µM
PGV04 DR counter = PGV04 binding, dose response counter-screen | shares compounds with PG9 Ab binder | TR-FRET binding to control antibody PGV04 | IC50, µM | 20% of 95 active | AID 651937
PG126 DR counter = PG126 binding, dose response counter-screen. shares compounds with PG9 Ab binder. TR-FRET binding to antibody PG126, counterscreen. IC50, µM. 20% of 95 active
Large screens that a line does not name were inactive (follow-up assays come after a bar, where shown). Unless noted, no stated cut-off is given here; in the data, active means IC50 below about 9 µM; inactive means the rest.

COc1ccc(C2O[C@@H](C)[C@@H]3C(=O)N4CCc5c([nH]c6ccccc56)[C@@H]4C[C@@H]3N2C)cc1 (stereo partly specified)	none (no result: MT1-MMP act inh, SKN-1 block, NR2E3 ag-1, NR2E3 ag-2)
O=C(Nc1ccc(Br)cn1)c1ccc2ccccc2c1	none
Nc1ccn([C@@H]2O[C@H](C(=O)N[C@H](Cc3ccccc3)C(=O)Nc3ccc4scnc4c3)[C@@H](O)[C@H]2O)c(=O)n1	none (no result: MT1-MMP act inh, SKN-1 block, NR2E3 ag-1, NR2E3 ag-2)
Cc1ccc(-n2c(SCC(N)=O)nc3c(c2=O)C2(CCCC2)Cc2ccccc2-3)cc1	PG9 Ab binder 11 | PG9 bind confirm 23 | PGV04 Ab binding 32
CCOc1ccc(/C(O)=C2/C(=O)C(=O)N(c3ccccn3)C2c2ccc(F)cc2)c(C)c1 (stereo unspecified)	PG9 Ab binder 10 | PG9 bind confirm 18 | PGV04 Ab binding 24
CCCCn1nnnc1NCc1ccc(C)cc1	none (no result: NR2E3 ag-2)
O=C(COC(=O)c1cc2ccccc2oc1=O)Nc1ccc(F)cc1F	PG9 Ab binder 15 | PG9 bind confirm 16 | PGV04 Ab binding 48
O=C(CN1C(=O)CCSc2ccccc21)Nc1ccc(Cl)cc1	none (no result: MT1-MMP act inh, SKN-1 block, PG9 Ab binder, NR2E3 ag-1, NR2E3 ag-2)
CCn1c(=O)cc(OCC(=O)Nc2nc(C)cs2)c2ccccc21	PG9 Ab binder 13 | PG9 bind confirm 30 | PGV04 Ab binding 49
CCCOc1ccc(/C(O)=C2/C(=O)C(=O)N(c3ccccn3)C2c2ccc(OC)cc2)cc1C (stereo unspecified)	PG9 Ab binder 17 | PG9 bind confirm 25 | PGV04 Ab binding 36
CC(=O)c1cccc(NC(=O)c2cccc(N3C(=O)c4ccccc4C3=O)c2)c1	PG9 Ab binder 22 | PG9 bind confirm 25 | PGV04 Ab binding 22 | PG9 binder DR inactive | PGV04 DR counter inactive | PG126 DR counter inactive
Cc1ccc(CNC(=O)CSc2nc(C)cc(C)c2C#N)cc1	PG9 Ab binder 58 | PG9 bind confirm 39 | PGV04 Ab binding 45
COC(=O)c1cc(S(=O)(=O)N2CCN(C(C)=O)CC2)cn1C	none (no result: MT1-MMP act inh, SKN-1 block, PG9 Ab binder, NR2E3 ag-1, NR2E3 ag-2)
N=c1oc2ccccc2cc1-c1nc(-c2ccc(Cl)cc2)cs1	PG9 Ab binder 10 | PG9 bind confirm 8.8 | PGV04 Ab binding 13
CCCC[n+]1ccn(-c2nc3ccccc3nc2[N-]S(=O)(=O)c2ccc(Cl)cc2)c1	PG9 Ab binder 17 | PG9 bind confirm 28 | PGV04 Ab binding 34
CC(C)(C)NS(=O)(=O)c1ccc2nc(NC(=O)c3ccc(N4C(=O)CCC4=O)cc3)sc2c1	PG9 Ab binder 48 | PG9 bind confirm 46 | PGV04 Ab binding 64
C[C@]12Cc3ccccc3C1CC1=N[C@@H](C3CCCCC3)O[C@@]13C[C@@H]2C(=O)N3C1CCN(Cc2ccccc2)CC1 (stereo partly specified)	none (no result: MT1-MMP act inh, SKN-1 block, NR2E3 ag-1, NR2E3 ag-2)
CC(=O)Nc1ccc(NC(=O)CSc2nnc(-c3n[nH]c4c3CCC4)n2N)cc1	none (no result: MT1-MMP act inh, SKN-1 block, PG9 Ab binder, NR2E3 ag-1, NR2E3 ag-2)
CCOc1ccc(NC(=O)Nc2nc3ccc(S(C)(=O)=O)cc3s2)cc1	PG9 Ab binder 14 (no result: NR2E3 ag-2) | PG9 bind confirm 19 | PGV04 Ab binding 22
COC(=O)[C@]12C[C@H](CC(=O)NCC34CC5CC(CC(C5)C3)C4)C(=O)N(Cc3ccc(Cl)cc3Cl)C1=C[C@H](C1CCCC1)O[C@@H]2C	none (no result: MT1-MMP act inh, SKN-1 block, PG9 Ab binder, NR2E3 ag-1, NR2E3 ag-2)
C=CCN1C=C2C(=O)C(C)(OC(=O)c3ccc(OC)cc3)C(=O)C(c3ccco3)=C2C=C1CCCC (stereo unspecified)	PG9 Ab binder 9.7 | PG9 bind confirm 16 | PGV04 Ab binding 20
NS(=O)(=O)c1ccc(NC(=O)COC(=O)c2cn(-c3ccccc3)nc2-c2ccc(F)cc2)cc1	PG9 Ab binder 9.0 | PG9 bind confirm 16 | PGV04 Ab binding 24
COc1ccc2c(c1)C(C)CC(C)(C)N2C(=O)CSc1ncn[nH]1 (stereo unspecified)	PG9 Ab binder 16 | PG9 bind confirm 11 | PGV04 Ab binding 15
C[n+]1ccccc1/C=C1\Sc2ccccc2N1CCO	none
COCCCN1C(=O)C(=O)/C(=C(/O)c2ccc(OCC(C)C)cc2)C1c1cccnc1 (stereo unspecified)	none
CCOC(=O)c1c(C)[nH]c(C(=O)COC(=O)c2ccc(F)c(S(=O)(=O)N3CCOCC3)c2)c1C	PG9 Ab binder 17 | PG9 bind confirm 29 | PGV04 Ab binding 40
COC(=O)[C@]12C[C@H](CC(=O)N3CCSCC3)C(=O)N(Cc3ccc(Cl)cc3Cl)C1=C[C@H](C(C)C)O[C@@H]2C1CC1	none (no result: MT1-MMP act inh, SKN-1 block, PG9 Ab binder, NR2E3 ag-1, NR2E3 ag-2)
Cc1ccc2c(Cl)c(C(=O)Nc3ccc4c(c3)OCO4)sc2c1	PG9 Ab binder 14 | PG9 bind confirm 26 | PGV04 Ab binding 53
O=C(Nc1ccsc1C(=O)NC1CCCCC1)c1ccccc1	PG9 Ab binder 28 | PG9 bind confirm 25 | PGV04 Ab binding 31
Cc1ccccc1C(=O)N1CCN(C(=O)C(=O)c2cccc(C(F)(F)F)c2)CC1	none (no result: MT1-MMP act inh, SKN-1 block, NR2E3 ag-1, NR2E3 ag-2)
COc1cc(/C=C/C(=O)OCC(=O)Nc2ccccc2Cl)cc(OC)c1OC	PG9 Ab binder 23 | PG9 bind confirm 27 | PGV04 Ab binding 41
COc1cccc(-n2c(=O)[nH]cc(C(=O)Nc3ccc4c(c3)OCCO4)c2=O)c1	PG9 Ab binder 29 | PG9 bind confirm inactive | PGV04 Ab binding inactive
COC(=O)c1cc2c(c3c4ccccc4n(S(=O)(=O)c4ccc(OC)cc4)c13)C(=O)N(Cc1ccc(C(F)(F)F)cc1)C2	none (no result: MT1-MMP act inh, SKN-1 block, NR2E3 ag-1, NR2E3 ag-2)
CNC[C@@H]1OCc2ccccc2-c2c(n(C)c3ccccc23)C(=O)N([C@@H](C)CO)C[C@@H]1C	none (no result: MT1-MMP act inh, SKN-1 block, NR2E3 ag-1, NR2E3 ag-2)
Cn1c(/C=C/c2ccc(Br)cc2)nc2ccccc2c1=O	PG9 Ab binder 46 | PG9 bind confirm 15 | PGV04 Ab binding 29
COC(=O)c1cccc(Nc2cc(C)n(-c3cccc(C(=O)OC)c3)c(=O)c2)c1	none (no result: MT1-MMP act inh, SKN-1 block, NR2E3 ag-1, NR2E3 ag-2)
COc1ccc(C)c2sc(=NC(=O)c3ccc(C(C)=O)cc3)n(C)c12	none
